Test results published in ChEMBL document CHEMBL1144856, “Design, synthesis, and biological evaluation of 1-(4-sulfamylphenyl)-3-trifluoromethyl-5-indolyl pyrazolines as cyclooxygenase-2 (COX-2) and lipoxygenase (LOX) inhibitors” (Bioorg Med Chem, 2008).

Organism: Ovis aries
Test: Selectivity ratio of IC50 for ovine COX1 to IC50 for ovine COX2
Method in brief: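 Purified hematin-reconstituted ovine COX-1 and COX-2 (six units each) in Tris–HCl 0.1 M pH 8.0, 5 mM EDTA, 2 mM phenol. Enzymes were preincubated 1 h at room temperature with inhibitor in DMSO, then given arachidonic acid for 2 min at 37 °C. PGF2α from SnCl2 reduction of PGH2 was read by EIA. IC50s are means of duplicates; ratio is COX-1 IC50/COX-2 IC50.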

| Compound | Ratio IC50 |
| --- | --- |
| NS(=O)(=O)c1ccc(N2N=C(C(F)(F)F)CC2c2c[nH]c3ccc(Cl)cc23)cc1 (stereo not drawn) | > 3 |
| NS(=O)(=O)c1ccc(N2N=C(C(F)(F)F)CC2c2c[nH]c3cc(Br)ccc23)cc1 (stereo not drawn) | > 23 |
| NS(=O)(=O)c1ccc(N2N=C(C(F)(F)F)CC2c2c[nH]c3c(Cl)cccc23)cc1 (single isomer, unassigned; enantiomer 2) [listing 1 of 2 here] | > 1 |
| NS(=O)(=O)c1ccc(N2N=C(C(F)(F)F)CC2c2c[nH]c3ccccc23)cc1 (single isomer, unassigned; enantiomer 2) [listing 1 of 2 here] | > 8 |
| NS(=O)(=O)c1ccc(N2N=C(C(F)(F)F)CC2c2c[nH]c3ccc([N+](=O)[O-])cc23)cc1 (stereo not drawn) | 2 |
| Nc1ccc2c(C3CC(C(F)(F)F)=NN3c3ccc(S(N)(=O)=O)cc3)c[nH]c2c1 (stereo not drawn) | 14 |
| NS(=O)(=O)c1ccc(N2N=C(C(F)(F)F)CC2c2c[nH]c3ccccc23)cc1 (single isomer, unassigned; enantiomer 1) [listing 1 of 2 here] | > 119 |
| Cc1[nH]c2cc(Cl)ccc2c1C1CC(C(F)(F)F)=NN1c1ccc(S(N)(=O)=O)cc1 (stereo not drawn) | > 17 |
| Nc1ccc2[nH]cc(C3CC(C(F)(F)F)=NN3c3ccc(S(N)(=O)=O)cc3)c2c1 (stereo not drawn) | > 118 |

These compounds were tested against T1, Prostaglandin G/H synthase 1 (Ovis aries, UniProt P05979) (assay: Inhibition of ovine COX1 by enzyme immuno assay).
T1 sequence (P05979 whole entry): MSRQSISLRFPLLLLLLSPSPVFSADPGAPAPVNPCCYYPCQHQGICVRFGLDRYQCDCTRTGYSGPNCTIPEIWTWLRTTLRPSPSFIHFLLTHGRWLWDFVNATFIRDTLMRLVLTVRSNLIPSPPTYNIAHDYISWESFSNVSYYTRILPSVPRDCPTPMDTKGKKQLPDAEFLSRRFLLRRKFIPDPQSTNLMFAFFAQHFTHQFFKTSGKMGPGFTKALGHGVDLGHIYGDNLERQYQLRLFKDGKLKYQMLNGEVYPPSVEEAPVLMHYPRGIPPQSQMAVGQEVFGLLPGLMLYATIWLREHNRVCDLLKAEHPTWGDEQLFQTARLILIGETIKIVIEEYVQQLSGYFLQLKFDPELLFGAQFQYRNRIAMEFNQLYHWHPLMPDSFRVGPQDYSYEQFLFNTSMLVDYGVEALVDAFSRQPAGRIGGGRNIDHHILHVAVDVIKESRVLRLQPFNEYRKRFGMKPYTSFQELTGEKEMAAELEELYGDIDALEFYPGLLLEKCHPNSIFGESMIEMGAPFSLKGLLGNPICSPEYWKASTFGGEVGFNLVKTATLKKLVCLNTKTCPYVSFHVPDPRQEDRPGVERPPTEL
Method in brief: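 Hematin-reconstituted purified ovine COX-1 (six units) in 0.1 M Tris-HCl pH 8.0 with 5 mM EDTA and 2 mM phenol. Pre-incubated 1 h at room temperature with inhibitor in DMSO, then arachidonic acid added for 2 min at 37 °C. PGH2 was reduced with stannous chloride and PGF2α measured by EIA. Run in duplicate; IC50 is the mean of the duplicates.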

| Compound | IC50 [µM] |
| --- | --- |
| NS(=O)(=O)c1ccc(N2N=C(C(F)(F)F)CC2c2c[nH]c3ccccc23)cc1 (stereo in doubt; 5a) | > 100 |
| NS(=O)(=O)c1ccc(N2N=C(C(F)(F)F)CC2c2c[nH]c3ccccc23)cc1 (single isomer, unassigned; enantiomer 1) [listing 2 of 2 here] | > 100 |
| NS(=O)(=O)c1ccc(N2N=C(C(F)(F)F)CC2c2c[nH]c3c(Cl)cccc23)cc1 (single isomer, unassigned; enantiomer 2) [listing 2 of 2 here] | > 100 |
| NS(=O)(=O)c1ccc(N2N=C(C(F)(F)F)CC2c2c[nH]c3c(Cl)cccc23)cc1 (single isomer, unassigned; enantiomer 1) | > 100 |
| NS(=O)(=O)c1ccc(N2N=C(C(F)(F)F)CC2c2c[nH]c3ccc(Cl)cc23)cc1 (stereo not drawn) | > 100 |
| NS(=O)(=O)c1ccc(N2N=C(C(F)(F)F)CC2c2c[nH]c3cc(Br)ccc23)cc1 (stereo not drawn) | > 100 |
| NS(=O)(=O)c1ccc(N2N=C(C(F)(F)F)CC2c2c[nH]c3ccc([N+](=O)[O-])cc23)cc1 (stereo not drawn) | > 100 |
| Nc1ccc2c(C3CC(C(F)(F)F)=NN3c3ccc(S(N)(=O)=O)cc3)c[nH]c2c1 (stereo not drawn) | > 100 |
| NS(=O)(=O)c1ccc(N2N=C(C(F)(F)F)CC2c2c[nH]c3c(Cl)cccc23)cc1 (stereo in doubt; 5f) | > 100 |
| NS(=O)(=O)c1ccc(N2N=C(C(F)(F)F)CC2c2c[nH]c3ccccc23)cc1 (single isomer, unassigned; enantiomer 2) [listing 2 of 2 here] | > 100 |
| Cc1[nH]c2cc(Cl)ccc2c1C1CC(C(F)(F)F)=NN1c1ccc(S(N)(=O)=O)cc1 (stereo not drawn) | > 100 |
| Nc1ccc2[nH]cc(C3CC(C(F)(F)F)=NN3c3ccc(S(N)(=O)=O)cc3)c2c1 (stereo not drawn) | > 100 |

The compounds below were run against T2, Polyunsaturated fatty acid lipoxygenase ALOX12 (Homo sapiens) (UniProt P18054) (assay: Inhibition of LOX12 from human platelets at 10 uM by enzyme immuno assay).
T2 sequence (whole entry): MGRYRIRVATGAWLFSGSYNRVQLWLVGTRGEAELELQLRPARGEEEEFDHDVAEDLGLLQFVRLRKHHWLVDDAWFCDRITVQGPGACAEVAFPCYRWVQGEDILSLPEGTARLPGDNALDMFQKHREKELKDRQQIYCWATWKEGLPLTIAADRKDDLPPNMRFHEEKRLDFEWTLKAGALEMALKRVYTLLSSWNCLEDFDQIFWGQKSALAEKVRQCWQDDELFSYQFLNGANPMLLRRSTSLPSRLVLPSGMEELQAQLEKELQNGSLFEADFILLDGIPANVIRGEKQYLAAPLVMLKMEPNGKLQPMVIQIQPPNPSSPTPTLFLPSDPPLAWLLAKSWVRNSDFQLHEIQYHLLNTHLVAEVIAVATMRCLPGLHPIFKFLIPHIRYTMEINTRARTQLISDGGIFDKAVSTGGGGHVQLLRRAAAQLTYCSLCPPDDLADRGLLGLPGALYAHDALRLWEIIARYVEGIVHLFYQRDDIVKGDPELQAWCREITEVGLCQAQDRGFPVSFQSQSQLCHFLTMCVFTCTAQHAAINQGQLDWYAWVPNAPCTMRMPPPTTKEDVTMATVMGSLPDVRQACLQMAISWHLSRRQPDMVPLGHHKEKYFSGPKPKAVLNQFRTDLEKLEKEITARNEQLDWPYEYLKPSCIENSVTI
Method in brief: (§1)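 Run by a contract lab. Enzyme sources: human PBML cells (LOX-5), human platelets (LOX-12), rabbit reticulocytes (LOX-15). Substrates: endogenous arachidonic acid (LOX-5), added arachidonic acid (LOX-12), linoleic acid (LOX-15). Inhibition read as LTB4 (LOX-5), 12-HETE (LOX-12) or 15-HETE (LOX-15), quantified by EIA and spectrophotometrically.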

| Compound | inhibition [%] |
| --- | --- |
| Cc1ccc(-c2cc(C(F)(F)F)nn2-c2ccc(S(N)(=O)=O)cc2)cc1 | 7 |

These compounds were tested against T3, Polyunsaturated fatty acid lipoxygenase ALOX15 (Oryctolagus cuniculus) (UniProt P12530) (assay: Inhibition of LOX15 from rabbit reticulocytes at 10 uM by enzyme immuno assay).
T3 sequence (whole entry): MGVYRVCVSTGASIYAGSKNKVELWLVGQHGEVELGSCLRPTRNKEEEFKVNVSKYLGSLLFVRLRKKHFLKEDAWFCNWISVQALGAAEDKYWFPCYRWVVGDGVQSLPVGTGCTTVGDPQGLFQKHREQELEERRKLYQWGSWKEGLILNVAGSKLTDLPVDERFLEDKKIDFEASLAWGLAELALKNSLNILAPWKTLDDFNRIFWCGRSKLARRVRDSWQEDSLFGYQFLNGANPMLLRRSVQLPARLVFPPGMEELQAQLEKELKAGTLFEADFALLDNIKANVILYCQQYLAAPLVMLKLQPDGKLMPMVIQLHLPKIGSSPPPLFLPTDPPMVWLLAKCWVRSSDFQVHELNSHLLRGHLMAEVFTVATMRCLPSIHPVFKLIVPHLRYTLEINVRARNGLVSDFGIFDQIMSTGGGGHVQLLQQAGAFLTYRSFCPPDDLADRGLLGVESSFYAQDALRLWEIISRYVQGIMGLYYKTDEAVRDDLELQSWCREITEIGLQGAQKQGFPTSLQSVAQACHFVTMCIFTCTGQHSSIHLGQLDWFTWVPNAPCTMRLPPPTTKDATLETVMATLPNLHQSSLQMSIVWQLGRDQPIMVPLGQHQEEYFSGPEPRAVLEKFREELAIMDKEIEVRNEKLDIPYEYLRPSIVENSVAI
Method in brief: as §1

| Compound | inhibition [%] |
| --- | --- |
| Cc1ccc(-c2cc(C(F)(F)F)nn2-c2ccc(S(N)(=O)=O)cc2)cc1 | 22 |
